Source: PubChem BioAssay (several laboratories)
Most compounds without a hit are left out; they make up all but 2.1% or so of the library.
NOD2-RIPK2 inh: NOD2-RIPK2 binding disruptors in cells, primary screen, fluorescence, CHO cells, BLA complementation; CCF4 ratio; inhibition, % at 4.98 µM; hit rate 0.38% among 360,000; Receptor-interacting serine/threonine-protein kinase 2 (Homo sapiens), O43353; AID 624267, 2012; in the data active = inhibition above about 21%;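 note: 0% = vehicle only and 100% = reference blocker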
TLR4-MyD88 BLA: inhibitors of TLR4-MyD88 association in cells, primary screen, cell-based, HeLa CL3-4, BLA complementation, FRET ratio. AID 861, 2007. HeLa CL3-4 TLR4/MyD88 BLA complementation. inhibition, % at 8.4 µM. hit rate 0.18% among 200,000. Toll-like receptor 4 (Homo sapiens) + Myeloid differentiation primary response protein …; in the data active = inhibition above about 25%;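 note: 0% = vehicle and 100% = reference inhibitor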
TLR9-MyD88 block: inhibitors of TLR9-MyD88 association in cells, primary screen, cell-based, CHO, BLA complementation, fluorescence. Toll-like receptor 9 (Homo sapiens) + Myeloid differentiation primary response protein …. CCF4 FRET ratio. inhibition, % at 4.98 µM. hit rate 0.21% among 340,000. AID 504734, 2011;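 active = inhibition above the mean over all tested compounds plus 3 SD, cut at about 21% in these data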;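 note: 0% = DMSO only wells and 100% = clavulanate BLA inhibitor control wells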
MIN6 prolif: inducers of MIN6 beta-cell proliferation, primary screen, ATP luminescence, uHTS; MIN6 cells proliferation, ATPlite luminescence, 48 h; cells starved in 0.2% serum; 100% = growth in 10% serum; proliferation, % at 10 µM; hit rate 0.29% among 330,000; AID 2380, 2010;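 active = compounds whose signal lies at least 3.5 SD above the mean of all wells on their plate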;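 note: 0% = DMSO-treated cells in low-serum medium and 100% = 10% serum control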
MC4R antagonist: MC4R antagonists of cAMP signaling, primary screen, cell-based, TR-FRET, antagonist arm of biased-ligand search; Melanocortin receptor 4 (Homo sapiens), P32245; MC4R-expressing cells, MTII-stimulated cAMP, LANCE TR-FRET; inhibition, % at 6.5 µM; hit rate 0.48% among 360,000; AID 540295, 2011;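 active = inhibition above its plate's cutoff, the mean of tested wells on that plate plus 3 SD, cut at about 29% in these data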;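 note: 0% = Melanotan II alone and 100% = Melanotan II plus saturating MCL0020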
Target sequence (P32245 whole entry, looked up): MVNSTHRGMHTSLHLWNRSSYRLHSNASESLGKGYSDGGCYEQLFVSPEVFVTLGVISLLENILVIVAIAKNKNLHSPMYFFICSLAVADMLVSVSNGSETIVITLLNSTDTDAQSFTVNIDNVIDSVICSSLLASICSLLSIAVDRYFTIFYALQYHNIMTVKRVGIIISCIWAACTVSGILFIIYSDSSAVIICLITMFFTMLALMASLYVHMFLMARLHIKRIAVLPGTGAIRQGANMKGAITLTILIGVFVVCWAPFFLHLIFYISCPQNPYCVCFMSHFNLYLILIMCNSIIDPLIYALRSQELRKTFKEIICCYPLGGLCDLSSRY
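Test system: U2OS cells stably expressing human melanocortin 4 receptor (MC4R); also added: Melanotan II challenge; compound: 6.5 µM single dose; timing: 30-min compound preincubation, 1-h Melanotan II challenge, 1-h detection, room temperature; signal: Eu-cAMP/anti-cAMP TR-FRET, emission 671 nm; repeats: one well per compound, no replicates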
MC4R ag barr: MC4R agonists recruiting beta-arrestin, primary screen, cell-based, luminescence, agonist arm of biased-ligand search; Melanocortin receptor 4 (Homo sapiens), P32245; U2OS MC4R beta-arrestin complementation; percent of melanotan II response, DMSO zero; activation, % at 8.9 µM; hit rate 0.98% among 360,000; AID 540308, 2011;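 active = activation above a per-plate cutoff, the mean activation of sample wells on that plate plus 3 SD, cut at about 8% in these data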
MC4R barr conf: MC4R beta-arrestin agonists, retest, confirmation, cell-based, luminescence, U2OS. shares compounds with MC4R ag barr. U2OS MC4R beta-arrestin recruitment; scaled DMSO 0%, Melanotan II 100%. activation, % at 8.9 µM. hit rate 31% among 2,400;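 active = mean activation across replicates above the hit cutoff set in the earlier primary screen, cut at about 8% in these data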
MOR DOR agonist: agonists of MOR-DOR heterodimerization, counter-screen for MC4R biased agonist project, cell-based, luminescence. shares compounds with MC4R ag barr. U2OS PathHunter beta-arrestin, beta-gal luminescence; percent of deltorphin B response, DMSO zero. activation, % at 9.2 µM. hit rate 5.8% among 2,400;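 active = mean activation across replicates exceeds the hit threshold derived in the earlier primary screen, cut at about 18% in these data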;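 note: 100% = deltorphin B at 0.9 µM final and 0% = DMSO alone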
Starred values were filed as active, the others as inactive.

Screening COc1cccc(CC2(CO)CCCN(Cc3[nH]c4ccc(C)cc4c3C)C2)c1 (configuration not stated) returned NOD2-RIPK2 inh -3, TLR4-MyD88 BLA -8, TLR9-MyD88 block 4, MIN6 prolif -7, MC4R antagonist 2, MC4R ag barr 11*, MC4R barr conf 19* and MOR DOR agonist 14.
`CC1CC(C)(C)CC2(C1)NC(=O)N(CC(=O)OCc1ccc(Br)cc1)C2=O` (configuration not stated) gave NOD2-RIPK2 inh 4, TLR9-MyD88 block -7, MIN6 prolif -2, MC4R antagonist -1, MC4R ag barr 14*, MC4R barr conf -1 and MOR DOR agonist 6.
For CC1CN(C(=O)COC(=O)CSc2ccc([N+](=O)[O-])cc2)CC(C)O1 (configuration not stated) the results were NOD2-RIPK2 inh 3, TLR9-MyD88 block -8, MIN6 prolif 2, MC4R antagonist 0 and MC4R ag barr -5.
For Cc1cccnc1C(c1ccc(F)cc1)N(C)C(=O)C1CCN(CCOc2ccc(Cl)cc2Cl)CC1 (configuration not stated) the results were NOD2-RIPK2 inh -5, MC4R antagonist 7, MC4R ag barr 11*, MC4R barr conf 18* and MOR DOR agonist 10.
`Clc1ccc(C2=CC(c3ccco3)n3ncnc3N2)cc1` (configuration not stated) gave NOD2-RIPK2 inh 16, TLR4-MyD88 BLA -5, TLR9-MyD88 block 15, MIN6 prolif 3, MC4R antagonist 7 and MC4R ag barr 4.
`COc1ccc(S(=O)(=O)NCC(c2ccc(F)cc2)N2CCN(C)CC2)cc1` (configuration not stated) gave NOD2-RIPK2 inh -3, TLR9-MyD88 block 3, MIN6 prolif -5, MC4R antagonist 3 and MC4R ag barr -1.
COc1ccc(-c2noc(CCC(=O)Nc3cccc(C)c3)n2)cc1 was read as NOD2-RIPK2 inh 7, TLR4-MyD88 BLA -12, TLR9-MyD88 block 0, MIN6 prolif -2, MC4R antagonist 7 and MC4R ag barr -1.
`Cc1cccn2c(=O)nc(SCC(=O)NC3CCCCC3)nc12` gave NOD2-RIPK2 inh -2, TLR9-MyD88 block -4, MIN6 prolif 6, MC4R antagonist 8 and MC4R ag barr 1.
Screening Cc1ccsc1C(=O)N1CCC1(C)C(=O)NS(=O)(=O)c1ccc(Br)cc1 (configuration not stated) returned NOD2-RIPK2 inh 5, MC4R antagonist -5 and MC4R ag barr -1.
COc1cc(-c2cnc3c(NC=O)cc(-c4cccc(NC(C)=O)c4)cn23)cc(OC)c1OC was read as NOD2-RIPK2 inh -7, MC4R antagonist -65 and MC4R ag barr -2.
OC(CNCCc1ccc(C(F)(F)F)cc1)COc1ccc2ccccc2c1 (configuration not stated) was read as NOD2-RIPK2 inh 8, TLR4-MyD88 BLA -9, TLR9-MyD88 block -1, MIN6 prolif -3, MC4R antagonist 6, MC4R ag barr 12*, MC4R barr conf 9.4* and MOR DOR agonist 7.
For COc1ccc(C(=O)OCC(=O)NC(=O)NCc2ccccc2)cc1[N+](=O)[O-] the results were NOD2-RIPK2 inh 10, TLR9-MyD88 block -11, MIN6 prolif 2, MC4R antagonist 8 and MC4R ag barr 0.
For Cc1ccc(-c2nc3ccccc3s2)cc1NC(=O)c1cc(-n2cnnc2)ccc1Cl the results were NOD2-RIPK2 inh -14, TLR4-MyD88 BLA -8, TLR9-MyD88 block -5, MIN6 prolif -2, MC4R antagonist 14, MC4R ag barr 11*, MC4R barr conf 0 and MOR DOR agonist 3.
`CC1CCC(C(C)C)C(OC(=O)Cn2c(-c3ccc(Cl)cc3)[n+](C)c3ccccc32)C1` (configuration not stated) gave NOD2-RIPK2 inh 1, TLR9-MyD88 block 6, MIN6 prolif -6, MC4R antagonist -1, MC4R ag barr 28*, MC4R barr conf 8 and MOR DOR agonist 9.
Screening CC(NC(=O)CCC(=O)NC(C)C1COc2ccccc2O1)C1COc2ccccc2O1 (configuration not stated) returned NOD2-RIPK2 inh -3, TLR4-MyD88 BLA -8, TLR9-MyD88 block -10, MIN6 prolif -1, MC4R antagonist 0 and MC4R ag barr -1.
For CCCCn1c(N)c(N(CCC(C)C)C(=O)c2ccc([N+](=O)[O-])s2)c(=O)[nH]c1=O the results were NOD2-RIPK2 inh 2, TLR9-MyD88 block 9, MIN6 prolif -3, MC4R antagonist 2 and MC4R ag barr -2.
For CC(=O)Nc1cc(-c2ccc(C(=O)NC3CC3)cc2)cn2c(-c3cccc(C(C)=O)c3)cnc12 the results were NOD2-RIPK2 inh -7, MC4R antagonist 12, MC4R ag barr 16*, MC4R barr conf 18* and MOR DOR agonist 3.
Screening O=C1CN(C(=O)CN2CCN(S(=O)(=O)c3ccccc3F)CC2)c2ccccc2N1 returned NOD2-RIPK2 inh 4, TLR9-MyD88 block -5, MC4R antagonist 0 and MC4R ag barr 3.
COc1ccc(CC(=O)Nc2ccc(-c3noc(-c4ccccc4OC)n3)cc2)cc1 was read as NOD2-RIPK2 inh -8, TLR4-MyD88 BLA 2, TLR9-MyD88 block -13, MIN6 prolif -2, MC4R antagonist 0, MC4R ag barr 16*, MC4R barr conf 24* and MOR DOR agonist 14.
For FC(F)(F)c1cc(-c2ccccc2)nc(N2CCCCCC2)n1 the results were NOD2-RIPK2 inh -7, TLR4-MyD88 BLA -9, TLR9-MyD88 block -21, MIN6 prolif -4, MC4R antagonist 14 and MC4R ag barr 0.
`Cc1cc(Cl)c(S(=O)(=O)N2CCN(c3cccc(C)c3C)CC2)cc1OCC(N)=O` gave NOD2-RIPK2 inh -1, TLR4-MyD88 BLA -4, TLR9-MyD88 block -7, MIN6 prolif -5, MC4R antagonist 13, MC4R ag barr 14*, MC4R barr conf 4 and MOR DOR agonist 6.
Screening CCSc1ncnc2c1oc1ccccc12 returned NOD2-RIPK2 inh -3, TLR4-MyD88 BLA -13, TLR9-MyD88 block 13, MIN6 prolif 1, MC4R antagonist -2 and MC4R ag barr 0.
